The list is not random: actives were taken first. Their share in the collection is about 2.6%.
EP2 modulator: EP2 receptor modulators, cAMP readout, primary screen, cell-based, HTRF cAMP, PGE2 stimulation; Prostaglandin E2 receptor EP2 subtype (Homo sapiens), P43116; EP2-expressing cells, cAMP HTRF FRET, PGE2 co-stimulation; induction, % at 25 µM; 260,000 compounds, 0.83% hits; AID 940, 2007;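 active = compounds whose cAMP rise, as percent of the full-agonist control response, exceeds 60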;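 also: rat C6 glioma line stably carrying human EP2 under a CMV promoter; the protocol text gives 20 µM as final concentration; 100% = response of wells given 1 µM PGE2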
PGE2 EP2 inh: human EP2 receptor antagonists, primary screen, TR-FRET cAMP, C6 glioma cells. C6 glioma cells expressing human EP2; cells stimulated with saturating PGE2. inhibition, % at 25 µM. 260,000 compounds, 0.52% hits. AID 1422, 2008;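 active = percent inhibition above 40 after rounding to a whole number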;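 also: rat C6 glioma host cells with rolipram phosphodiesterase inhibitor present; the protocol text gives 20 µM as final concentration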
Granule exo inh: LAMP-1 surface exposure blockers, TALL-104 cells – cell-based, flow cytometry, MLPCN library, primary screen; TALL-104 LAMP-1 surface exposure; cells stimulated with thapsigargin and PMA; inhibition, % at 10 µM; 360,000 compounds, 0.66% hits;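 active = inhibition above about 55%, limit read from the data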
MC4R antag cAMP: MC4R antagonists of cAMP signaling, primary screen, cell-based, TR-FRET, antagonist arm of biased-ligand search; inhibition, % at 6.5 µM; MC4R-expressing cells, MTII-stimulated cAMP, LANCE TR-FRET; AID 540295, 2011; 360,000 compounds, 0.48% hits;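 active = inhibition above its plate's cutoff, the mean of tested wells on that plate plus 3 SD, cut at about 29% in these data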;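 also: 0% = Melanotan II alone and 100% = Melanotan II plus saturating MCL0020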
Target sequence (P32245 whole entry, looked up): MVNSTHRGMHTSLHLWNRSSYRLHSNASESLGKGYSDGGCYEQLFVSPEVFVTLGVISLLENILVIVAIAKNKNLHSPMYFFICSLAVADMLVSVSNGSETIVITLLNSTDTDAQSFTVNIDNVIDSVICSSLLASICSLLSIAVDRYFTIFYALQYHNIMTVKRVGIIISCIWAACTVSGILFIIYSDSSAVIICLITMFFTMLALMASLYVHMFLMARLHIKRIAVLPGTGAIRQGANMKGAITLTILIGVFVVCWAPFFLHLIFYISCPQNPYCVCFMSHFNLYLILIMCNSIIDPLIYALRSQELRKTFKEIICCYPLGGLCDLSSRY
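System: U2OS cells stably expressing human melanocortin 4 receptor (MC4R). Reagent: Melanotan II challenge after compound preincubation. Doses: 6.5 µM. Times: 30-min compound, 1-h challenge, 1-h detection, room temperature. Measured by: TR-FRET with Eu-cAMP and labeled anti-cAMP, 671 nm. Replicates: singlicate.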
MC4R barr agon: MC4R agonists recruiting beta-arrestin, primary screen, cell-based, luminescence, agonist arm of biased-ligand search; Melanocortin receptor 4 (Homo sapiens), P32245; U2OS MC4R beta-arrestin complementation; percent of melanotan II response, DMSO zero; activation, % at 8.9 µM; 360,000 compounds, 0.98% hits;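 active = activation above a per-plate cutoff, the mean activation of sample wells on that plate plus 3 SD, cut at about 8% in these data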
T cell modulator: modulators of CD8 T cell-vesicle binding, primary screen, mouse 2C CD8+ T cells, flow cytometry. 2C CD8+ T cell-vesicle binding; hits give low values. response (vesicle binding), % at 7 µM. 330,000 compounds, 0.068% hits. AID 2052, 2009;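 active = response, share of CD8 T cells binding vesicles, and their 90th percentile fluorescence all below set limits, cut at about 80% in these data, passing the limit was not always enough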;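 also: values below 100% mean blocked vesicle binding to the CD8+ T cells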
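System: murine 2C transgenic CD8+ T lymphocytes; also added: QL9-loaded Drosophila micro-vesicles; times: binding 1.5 h at 37 °C; measured by: flow cytometry, PE anti-B7-1 (FL2) versus Alexa647 anti-CD8 (FL8), PFA-fixed; control set: Peptide-free naked vesicles (low) and QL9 vesicles with 0.7% DMSO vehicle (high)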
EP2 cAMP induct: cAMP induction in EP2, EP4, beta2-AR and parental cells, confirmation, counter-screen for EP2 modulator project, cell-based, five parallel assays, C6 glioma, HEK293; AID 1080, 2008; calls only at 20 µM (by protocol); 1,300 compounds, 47% hits; shares compounds with EP2 modulator; cAMP HTRF induction; plus low (about EC15) PGE2 agonist;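 active = cAMP induction above 50% in the main assay while under 30% in all four parallel counter assays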;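 also: rat C6 glioma cells stably expressing human EP2 receptor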
Active calls of the source: *; i = inactive; x = not tested or not shown; + = active, no number.

SMILES	EP2 modulator	PGE2 EP2 inh	Granule exo inh	MC4R antag cAMP	MC4R barr agon	T cell modulator	EP2 cAMP induct
CC(C)(C)C1CCC(OC(=O)c2ccncc2)CC1 (configuration not stated)	84*	-2	-6	8	1	255	i
O=c1c2ccccc2nc(/C=C/c2ccccc2)n1CCc1ccccc1	80*	7	-6	11	-1	189	+
CCC(=O)Nc1ccc(CCC(=O)N2CCCC2)cc1	x	x	-12	5	-1	344	x
C=CCn1c(N2CCC(C(=O)NCc3ccc(OC)cc3)CC2)nc2ccccc21	-61	12	x	x	x	x	x
CC1CCN(c2nc(-c3ccncc3)nc3ccccc23)CC1	79*	12	33	-3	0	263	i
CCCCC[C@H](O)/C=C/[C@@H]1[C@@H](C/C=C\CCCC(=O)OC)[C@@H](O)C[C@H]1O	52	10	2	-4	-2	479	x
CC(C)n1cc(-c2ccc(Cl)cc2)cc(C#N)c1=O	68*	10	-8	-2	0	243	i
O=C(Cc1ccc(F)cc1)Nc1ccccc1Sc1ccccc1	83*	2	-2	10	4	202	+
CCOc1ccc(N(Cc2ccc(OC)cc2)C(=O)c2ccco2)cc1	65*	7	28	13	0	208	i
C=CCn1c(SCc2c(C)noc2C)nc2sc(C)c(C)c2c1=O	62*	8	7	0	2	495	+
O=C(/C=C/c1ccco1)OCc1nnc(-c2ccccc2)o1	-62	15	0	2	-2	335	x
CC1(C)C2CCC1(C)C(OC(=O)C[n+]1ccccc1)C2 (configuration not stated)	1	8	0	11	0	482	x
O=C1CCc2cc(S(=O)(=O)NCc3ccc(Cl)cc3)cc3c2N1CC3	x	x	-2	2	0	229	x
Cc1nnc(SCC(=O)N2c3ccccc3C(C)(c3ccccc3)CC2(C)C)s1 (configuration not stated)	67*	2	0	6	-2	596	i
CCC(C)(C)NC(=O)C(c1ccc(OC)cc1)N(C(=O)CCC(=O)Nc1cc(C)on1)c1ccc2c(c1)OCCO2 (configuration not stated)	x	x	3	-6	0	375	x
COc1cc2c(cc1OC)C(c1ccc(-c3cc(Cl)ccc3Cl)o1)=NCC2	50	12	6	-10	1	304	x
COc1ccccc1NS(=O)(=O)c1cccc(C(=O)NNC(=O)C(C)NC(=O)c2ccco2)c1 (configuration not stated)	x	x	-2	1	-1	343	x
C=CCSc1nc2ccsc2c(=O)n1-c1ccccc1	68*	5	-4	27	2	142	i
O=c1cc(N2CCCCC2)c(-c2ccccc2)nn1Cc1ccc(Cl)cc1Cl	60	8	4	-2	-1	400	x
O=c1c2c(n3nnnc3n1-c1ccccc1)-c1ccccc1CC21CCCC1	73*	20	-2	16	2	286	+
CN(C)c1nc(N2CCOCC2)nc(N(c2ccccc2)c2ccccc2)n1	66*	9	3	11	-2	x	i
CSc1nnc(-c2ccc(F)cc2)o1	72*	20	0	13	1	273	i
COc1ccccc1C1c2[nH]c3ccccc3c2CCN1Cc1cnc(C)s1 (configuration not stated)	80*	8	0	12	0	x	+
CCOC(=O)C1=C(C)N(C)C(C)=C(C(=O)OCC)C1c1ccccc1	67*	10	2	-6	1	128	+
Cc1cccc(C(=O)n2cnnc2N)c1	10	5	-3	-6	0	115	x
SMILES	EP2 modulator	PGE2 EP2 inh	Granule exo inh	MC4R antag cAMP	MC4R barr agon	T cell modulator	EP2 cAMP induct
Cc1ccc(C(=O)Nc2ccccc2N2CCCCC2)cc1[N+](=O)[O-]	66*	1	-4	0	-3	247	+
CC(CC(=O)O)(CC(=O)O)C(=O)O	51	7	x	x	x	x	i
CCc1ccc(OCc2n[nH]c(=S)n2C(C)CCCC(C)C)cc1 (configuration not stated)	69*	4	1	1	-1	458	+
COc1ccc(N2C(=O)CC(Sc3nnnn3-c3ccc(F)cc3)C2=O)cc1 (configuration not stated)	16	4	25	25	-1	179	x
COc1cccc(N2CC(C(=O)Nc3nnc(SCC(=O)N4CCCC4)s3)CC2=O)c1 (configuration not stated)	x	x	7	-1	-3	169	x
COc1ccc(/C=N/NC(=O)c2cccc(C(=O)N/N=C/c3ccc(OC)c(OC)c3)n2)cc1OC	x	x	-8	-4	-3	x	x
CCOc1ccc(CCn2c(-c3ccco3)nc3ccccc3c2=O)cc1OCC	6	5	1	9	1	265	x
S=c1[nH]nc(C23CC4CC(CC(C4)C2)C3)n1Cc1ccco1	73*	23	4	2	0	118	+
COc1cccc(/C=C/C(=O)c2cccc([N+](=O)[O-])c2)c1	3	12	0	13	-1	i	x
O=C(c1ccco1)N(CC1CCCO1)c1nc(-c2ccccc2)cs1 (configuration not stated)	66*	10	2	14	2	261	i
CC(=O)Nc1ccc2sc(C)nc2c1	8	13	-6	5	0	82	x
Nn1cnc2c(c1=O)C1(CCCCC1)Cc1ccccc1-2	73*	2	-10	-1	3	78	i
C=CCn1c(CNC(=O)c2cccs2)nnc1SCC(=O)c1ccc(Br)cc1	52	5	-1	-2	-1	282	i
C[C@@H]1Cn2cnc(C(=O)Nc3ccccc3)c2C(=O)N1	x	x	1	20	1	x	x
Cc1ccc(-c2ccc(/C=C3\C(=O)ON=C3c3ccccc3)o2)c([N+](=O)[O-])c1	-12	23	106*	21	1	709	x
CN(C)S(=O)(=O)c1ccc(Cl)c(NC(=O)CN2CCN(c3ccccn3)CC2)c1	x	x	-13	2	0	x	x
